Rows were chosen to be rich in hits. Some 1.7% of all compounds tested hit in one or more screens of this group.
Runt-CBFb FRET = Runt domain-CBFb interaction inhibition; Q01196+Q13951; Cerulean-Runt/Venus-CBFb FRET ratio 530/480, 1 h; inhibition, % at 20 µM; actives 0.46% (n = 220,000); AID 1496;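 active = inhibition over about 50% at 20 µM in the single-dose screen, limit read from the data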
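Assay system: Cerulean-Runt domain / Medium: Tris 50 mM pH 7.5, KCl, K2SO4, 0.01% BSA / Timing: protein complex preformed 1 h, compound exposure 1 h, room temperature, dark / Measured by: FRET, excitation 422 nm, emission at 530 and 480 nm / Evaluation: loss of energy transfer signal / Control set: 5 µM unlabeled CBFb as full-inhibition high control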
Runt-SMMHC FRET = inhibitors of human RUNX1 Runt domain binding to CBFb-SMMHC | actives 0.74% (n = 220,000) | inhibition, % at 20 µM | Q01196+Q13951 | Cerulean-Runt/Venus-CBFb-SMMHC FRET ratio 530/480, 1 h;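 active = mean inhibition across duplicate retests at 20 µM reaching about 50%, limit read from the data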;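 also: inhibitors lower the FRET ratio by blocking Runt binding to CBFb-SMMHC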
Vif inh = inhibitors of HIV Vif. HEK293T cells, Vif self-association by quenched fluorescence, imaging, 24 h. inhibition, % at 7.49 µM. actives 0.35% (n = 340,000); in the data active = inhibition above about 50%, passing the limit was not always enough; inconclusive = no clear call, values can overlap the other calls; inactive = below about 31%
Rce1 inh = yeast Ras-converting enzyme inhibition; Q03530; actives 0.27% (n = 290,000); calls only; yeast membranes, quenched prenylated peptide cleavage fluorescence;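 active = fall in fluorescence gain of 50% or more versus controls, with final raw signal at or below 3038400; inconclusive = same 50% fall but final raw signal above 3038400; inactive = fall in fluorescence gain under 50%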
Target sequence (Q03530 whole entry, looked up): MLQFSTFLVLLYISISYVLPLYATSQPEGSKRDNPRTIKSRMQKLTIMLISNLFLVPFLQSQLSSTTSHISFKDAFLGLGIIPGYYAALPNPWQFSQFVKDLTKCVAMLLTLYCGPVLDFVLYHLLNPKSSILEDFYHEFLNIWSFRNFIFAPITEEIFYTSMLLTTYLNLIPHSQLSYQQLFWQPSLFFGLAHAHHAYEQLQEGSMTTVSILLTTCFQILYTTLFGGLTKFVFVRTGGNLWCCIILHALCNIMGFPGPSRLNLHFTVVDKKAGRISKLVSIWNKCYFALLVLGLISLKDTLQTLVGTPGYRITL
RanGTP-Impb inh = inhibitors of RanGTP-importin-beta interaction, primary screen, biochemical, FRET, CFP-Ran, YFP-importin-beta, homogeneous. inhibition, % (test concentration not listed). cell-free CFP-Ran/YFP-importin-beta FRET ratio. actives 1.1% (n = 300,000);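 active = more than half of the replicate wells show a fall in the fluorescence ratio signal beyond about 16%, limit read from the data, passing the limit was not always enough; inconclusive = exactly half of the replicate wells pass the set limit; inactive = fewer than half of replicates pass the limit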
A number is an active result; 0 = inactive; ? = inconclusive; - = not tested or not shown; + = active, no number.

SMILES	Runt-CBFb FRET	Runt-SMMHC FRET	Vif inh	Rce1 inh	RanGTP-Impb inh
CC(=O)C1=C(C)NC(SCC(=O)c2ccc(Cl)c(Cl)c2)=C(C#N)C1c1ccco1 (stereo unspecified)	0	0	82.1	0	0
CN(C)c1nc2n(c(=O)n1)CCS2	0	0	-	0	0
CN(C)CCCNc1c2ccccc2nc2ccccc12	-	-	0	0	108
CC(C)N1CCN(Cc2ccc(Oc3ncccn3)cc2)CC1CCO (stereo unspecified)	0	0	0	+	0
COc1ccc(C(=O)N2CCCC(CCC(=O)NCc3ccccc3F)C2)c(OC)n1 (stereo unspecified)	-	-	0	0	0
CC(=O)N=c1c(C#N)cc2c(=O)n3cccc(C)c3nc2n1CCCOC(C)C	115	82	0	0	111
COCCCNC(=O)/C(C#N)=C/c1c(N2CCN(C)CC2)nc2ccccn2c1=O	-	-	0	0	87
COc1ccc(C2CC(c3ccc(Cl)cc3)=NN2c2ccc(S(N)(=O)=O)cc2)cc1 (stereo unspecified)	-	-	0	-	-
Cc1cccn2c(=O)c3cc(C#N)c(=NC(=O)c4cccs4)n(CCCOC(C)C)c3nc12	79	88	0	0	81
O=C(O)c1ccccc1C(=O)Nc1nccs1	0	0	0	0	0
CC1=CC(c2ccccc2)n2nc(NS(=O)(=O)c3ccc(C)cc3)nc2N1 (stereo unspecified)	0	85	0	-	-
Cc1cccc(NC(=O)c2ccc(Cn3cc(C(F)(F)F)ccc3=O)cc2)c1	0	0	0	0	48
CCc1ccc(C(=O)C(C)OC(=O)CNS(=O)(=O)c2ccc(C)cc2)cc1 (stereo unspecified)	-	-	0	0	0
COc1ccc(/C=C2\N=C(c3ccccc3)N(c3ccc(C(=O)O)cc3)C2=O)cc1OC	0	0	0	0	26
Cc1nc(Sc2nnnn2C)c2c3c(sc2n1)CCC3	0	0	97	-	-
CCn1cc(/C=C(\NC(=O)c2ccc(OC)cc2)C(=O)N2CCN(C)CC2)c2ccccc21	-	-	0	0	0
c1cncc(CNC2CCCc3ccccc32)c1 (stereo unspecified)	0	0	0	0	0
N#Cc1c(N)n(CCCN2CCOCC2)c2nc3ccccc3nc12	84	62	-	-	-
CC(=NNC(=O)c1ccncc1)c1ccccc1O	-	-	0	-	-
CC(C)(C)n1nnnc1C(CCc1ccccc1)N1CCN(C/C=C/c2ccccc2)CC1 (stereo unspecified)	-	-	0	-	-
CCCCn1c(=NC(=O)c2cccnc2)c(C#N)cc2c(=O)n3cccc(C)c3nc21	124	58	0	0	107
Cc1noc(C)c1CCC(=O)NC1CCCN(Cc2ccc(CC(C)C)cc2)C1 (stereo unspecified)	-	-	0	0	0
CCOC(=O)Cc1csc(NS(=O)(=O)c2ccc(Br)cc2)n1	0	0	0	0	37
CC(C)(C)c1ccc(C2=CC(c3ccccc3F)n3ncnc3N2)cc1 (stereo unspecified)	-	-	0	0	25
CCOC(=O)C1(Cc2cccc(OC)c2)CCN(Cc2cccc3cnccc23)CC1	0	0	0	0	86
SMILES	Runt-CBFb FRET	Runt-SMMHC FRET	Vif inh	Rce1 inh	RanGTP-Impb inh
c1ccc2[nH]c3cc4ncnc4cc3nc2c1	0	0	0	0	0
CCn1c(=O)cc(SCC(=O)Nc2ccc(Cl)cc2)c2ccccc21	0	0	0	0	64
FC(F)(F)c1cc(Oc2ccccc2)ncc1-c1nnc(-c2ccccc2Cl)o1	0	0	0	+	0
C(=N\Nc1nc2ccccc2[nH]1)/c1ccccn1	0	0	0	0	0
O=C(Cn1cc(C(=O)C(=O)N2CCOCC2)c2ccccc21)Nc1cccc(C(F)(F)F)c1	-	-	70	-	-
O=C(Nc1cccc(Cl)c1)c1ccc(OC(=S)N2CCOCC2)cc1	0	0	0	0	0
Cc1c(CCC(=O)O)c(=O)oc2c(C)c3occ(-c4ccc(Cl)cc4)c3cc12	-	-	0	0	0
O=C(Nc1ccc(S(=O)(=O)Nc2ccccc2)cc1)C1COc2ccccc2O1 (stereo unspecified)	0	0	0	+	0
CCn1nc(NC(=O)c2ccccc2)c2cc3cccc(C)c3nc21	62	86	0	0	69
N=c1c(S(=O)(=O)c2ccccc2)cc2c(=O)n3ccccc3nc2n1CCCN1CCOCC1	-	-	0	0	155.3
O=C(COC(=O)c1cc(S(=O)(=O)N2CCOCC2)ccc1Cl)c1ccc[nH]1	-	-	0	-	-
Cc1cccn2c(=O)c3cc(C#N)c(=N)n(CCCN4CCOCC4)c3nc12	-	-	0	0	184
CCCCc1cc(=O)oc2cc(OCc3cc(OC)c(OC)c(OC)c3)c(Cl)cc12	0	0	0	0	0
CC1CN(c2nc3ccccn3c(=O)c2/C=C(\C#N)C(=O)N2CCOCC2)CC(C)O1 (stereo unspecified)	0	0	0	0	0
CCOC(=O)Cc1csc(NS(=O)(=O)c2ccc(F)cc2)n1	0	0	0	0	0
CC1=C2C3OC(=O)C(C)C3CCC2(C)C=C(Br)C1=O (stereo unspecified)	-	-	0	-	-
C=CCNC(=S)Nc1ccc(C(N)=O)cc1	0	0	0	0	0
CCN1CCN(c2cc(C)c3cc(NC(=O)CCC(=O)Nc4ccc(OC)c(OC)c4)ccc3n2)CC1	-	-	-	0	0
Cc1nn(Cc2c(Cl)cccc2Cl)c(C)c1NC(=O)c1cnn2c(C(F)F)cc(-c3ccccc3)nc12	0	0	104.0	0	0
Nc1c(C(=O)NCCN2CCOCC2)c2nc3ccccc3nc2n1-c1cccc(F)c1	71	61	0	+	78
COc1cc(OC)cc(-c2ncc3ccccn23)c1	0	0	0	+	0
COCCn1c(N)c(C(=O)OCc2ccccc2)c2nc3ccccc3nc21	0	65	0	0	18
Cc1ccc(S(=O)(=O)N2CCN(C(=O)c3c(-c4ccccc4)noc3C)CC2)cc1	-	-	52	0	0
O=C1CN(C(=O)NCC(=O)N2CCCC2)c2ccccc2N1	-	-	0	+	0
CCOC(=O)C[C@H]1c2ccccc2S(=O)(=O)N1Cc1cc(OC)c(OC)c(OC)c1	-	-	-	+	0
SMILES	Runt-CBFb FRET	Runt-SMMHC FRET	Vif inh	Rce1 inh	RanGTP-Impb inh
CCc1sc(NC(=O)c2cc3ccccc3oc2=O)nc1-c1cccs1	0	0	55	0	0
CC(OC(=O)c1cccc(-n2cnnn2)c1)C(=O)c1ccccc1 (stereo unspecified)	-	-	0	0	0
COc1ccc(/C=N/Nc2cc(C)nc(-n3nc(C)cc3C)n2)cc1	0	0	0	0	0
O=C(Nc1cccc2ccccc12)c1ccc(OC(=S)N2CCOCC2)cc1	0	0	0	+	0
O=C(NCCCN1CCOCC1)c1ccc(S(=O)(=O)Nc2ccccc2)cc1	-	-	0	0	0
CC(C)CC(OC(=O)c1ccco1)C(=O)NC1CCCC1 (stereo unspecified)	-	-	0	0	0
